The source made the active and inactive calls. The calls are words filed in the database; no cut-off is given here.
Experiments:
[1] = biological target: Cellular tumor antigen p53 (Homo sapiens) (UniProt P04637); assay: Activation of p53 in human HCT116 cell at 0.1 to 5 uM after 12 hrs by western blot analysis; assay type: cell-based; settings: HCT-116
Method in brief: (§1)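 HCT116 cells exposed 12 h to compound or vehicle, then lysed on ice in PBS with 1% NP-40, 0.5% deoxycholate, 0.1% SDS and protease inhibitors. Up to 50 µg protein run on SDS-PAGE and immunoblotted for phospho-p53 (Ser15), p53 and p21. Bands quantified by densitometry against β-actin; mean ± SD of three experiments.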

[2] = biological target: Cellular tumor antigen p53 (Homo sapiens) (UniProt P04637); assay: Induction of p53 activation in human HCT116 cells assessed as upregulation of p21 expression at 0.1 to 5 uM after 12 hrs by western blot analysis; assay type: cell-based; settings: HCT-116; method in brief: as §1
[3] = Antitumor activity against human HCT116 cells xenografted in BALB/c mouse assessed as tumor growth inhibition at 90 mg/kg, po measured twice per week over 22 days; assay type: functional; settings: HCT-116, po, 528 h, read-out: TGI
[4] = test system: Mus musculus; assay: Toxicity in BALB/c mouse xenografted with human HCT116 cells assessed as body weight change at 45 mg/kg, ip measured twice per week over 22 days; assay type: organism-based, HCT-116; settings: in vivo, 528 h
[5] = Antitumor activity against human HCT116 cells xenografted in BALB/c mouse assessed as tumor weight at 90 mg/kg, po measured twice per week over 22 days (reference value: 1.38 +/- 0.13 g); assay type: functional, HCT-116
[6] = test system: Mus musculus; assay: Acute toxicity in ICR mouse assessed as death at 240 to 375 mg/kg, ip measured after 2 days; assay type: organism-based; settings: in vivo, 48 h
Method in brief: (§2)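 Female ICR mice, single intraperitoneal injection at 585.9, 468.8, […], 300 or 240 mg/kg, or vehicle control, n = 10 per group. Deaths counted at 1 h, 4 h, daily on days 1-4 and over days 5-14. Eating, drinking, body weight and activity observed for 14 days, with survival (%) taken on day 14. LD50 calculated from mortality.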

[7] = test system: Mus musculus; assay: Acute toxicity in ICR mouse assessed as death at 468.8 mg/kg, ip measured after 5 to 14 days; assay type: organism-based; settings: in vivo; method in brief: as §2
[8] = biological target: T1, Histone deacetylase (Homo sapiens) (UniProt Q13547+O15379+Q9UBN7+Q92769+Q9UQL6+Q8WUI4+Q9BY41+Q96DB2+P56524+Q9UKV0+Q969S8); assay: Potency index, ratio of SAHA IC50 to compound IC50 for HDAC in human HeLa cell nuclear extract; assay type: cell-based
Method in brief: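 HDAC source was HeLa nuclear extract. Incubated with compound dilutions and Boc-Lys(Ac)-AMC substrate for 60 min at 37 °C, then lysine developer added for 30 min. Fluorescence read at ex 355/em 460 nm, activity expressed as % of control and IC50 fitted. Index = SAHA IC50 ÷ compound IC50.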

[9] = biological target: T1, Histone deacetylase (Homo sapiens); assay: Inhibition of HDAC in human HCT116 cells assessed as increase in acetyl-alpha-tubulin expression after 48 hrs by immunoblotting analysis; assay type: cell-based; settings: HCT-116
Method in brief: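 HCT116 cells treated 48 h with compound, SAHA or vehicle. Lysates probed by immunoblot for acetyl-histone H3 and acetyl-α-tubulin, with β-actin as loading control. Relative levels by densitometric scanning; means ± SD of three experiments.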

[10] = Cytotoxicity against rat IEC-18 cells assessed as survival at 5 uM after 48 hrs by MTT assay; assay type: cell-based; settings: iec-18, 48 h
Method in brief: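 HCT116 and rat IEC-18 cells incubated 48 h over a 0–5 µM range. Viability measured by MTT and expressed as % of control. GI50 taken from the inhibition curves; three independent experiments.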

[11] = test system: HCT-116; assay: Induction of caspase-3 cleavage in human HCT116 cells at 1 to 5 uM after 48 hrs by western blot analysis; assay type: functional, cell-based
Method in brief: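 HCT116 cells treated 48 h with or without compound. Western blots probed for Bax, Bcl-2, cleaved caspase-3 and PARP. Band intensities relative to β-actin by densitometry; means ± SD from three separate experiments.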

[12] = biological target: Histone deacetylase 1 (Homo sapiens, UniProt Q13547); assay: Inhibition of recombinant human HDAC1 using Boc-Lys (Ac)-AMC as substrate after 60 mins by fluorometric analysis
Chain of Histone deacetylase 1 (Q13547 whole entry): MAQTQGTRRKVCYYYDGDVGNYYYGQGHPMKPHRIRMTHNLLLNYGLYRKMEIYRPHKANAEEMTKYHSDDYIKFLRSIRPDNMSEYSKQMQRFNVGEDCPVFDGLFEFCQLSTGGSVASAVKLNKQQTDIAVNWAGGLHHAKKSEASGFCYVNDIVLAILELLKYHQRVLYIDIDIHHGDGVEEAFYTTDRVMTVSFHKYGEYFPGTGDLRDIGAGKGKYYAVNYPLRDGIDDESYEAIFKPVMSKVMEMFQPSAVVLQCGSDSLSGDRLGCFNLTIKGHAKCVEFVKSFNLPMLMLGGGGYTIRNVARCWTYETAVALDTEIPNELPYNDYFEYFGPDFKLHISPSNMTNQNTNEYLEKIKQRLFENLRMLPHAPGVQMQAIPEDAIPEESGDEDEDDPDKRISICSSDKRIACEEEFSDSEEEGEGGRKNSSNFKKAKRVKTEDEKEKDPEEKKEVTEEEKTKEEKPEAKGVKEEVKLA

[13] = biological target: T2, Protein deacetylase HDAC6 (Homo sapiens, UniProt Q9UBN7); assay: Inhibition of recombinant human HDAC6 using Boc-Lys (Ac)-AMC as substrate after 60 mins by fluorometric analysis
T2 sequence (Q9UBN7 whole entry): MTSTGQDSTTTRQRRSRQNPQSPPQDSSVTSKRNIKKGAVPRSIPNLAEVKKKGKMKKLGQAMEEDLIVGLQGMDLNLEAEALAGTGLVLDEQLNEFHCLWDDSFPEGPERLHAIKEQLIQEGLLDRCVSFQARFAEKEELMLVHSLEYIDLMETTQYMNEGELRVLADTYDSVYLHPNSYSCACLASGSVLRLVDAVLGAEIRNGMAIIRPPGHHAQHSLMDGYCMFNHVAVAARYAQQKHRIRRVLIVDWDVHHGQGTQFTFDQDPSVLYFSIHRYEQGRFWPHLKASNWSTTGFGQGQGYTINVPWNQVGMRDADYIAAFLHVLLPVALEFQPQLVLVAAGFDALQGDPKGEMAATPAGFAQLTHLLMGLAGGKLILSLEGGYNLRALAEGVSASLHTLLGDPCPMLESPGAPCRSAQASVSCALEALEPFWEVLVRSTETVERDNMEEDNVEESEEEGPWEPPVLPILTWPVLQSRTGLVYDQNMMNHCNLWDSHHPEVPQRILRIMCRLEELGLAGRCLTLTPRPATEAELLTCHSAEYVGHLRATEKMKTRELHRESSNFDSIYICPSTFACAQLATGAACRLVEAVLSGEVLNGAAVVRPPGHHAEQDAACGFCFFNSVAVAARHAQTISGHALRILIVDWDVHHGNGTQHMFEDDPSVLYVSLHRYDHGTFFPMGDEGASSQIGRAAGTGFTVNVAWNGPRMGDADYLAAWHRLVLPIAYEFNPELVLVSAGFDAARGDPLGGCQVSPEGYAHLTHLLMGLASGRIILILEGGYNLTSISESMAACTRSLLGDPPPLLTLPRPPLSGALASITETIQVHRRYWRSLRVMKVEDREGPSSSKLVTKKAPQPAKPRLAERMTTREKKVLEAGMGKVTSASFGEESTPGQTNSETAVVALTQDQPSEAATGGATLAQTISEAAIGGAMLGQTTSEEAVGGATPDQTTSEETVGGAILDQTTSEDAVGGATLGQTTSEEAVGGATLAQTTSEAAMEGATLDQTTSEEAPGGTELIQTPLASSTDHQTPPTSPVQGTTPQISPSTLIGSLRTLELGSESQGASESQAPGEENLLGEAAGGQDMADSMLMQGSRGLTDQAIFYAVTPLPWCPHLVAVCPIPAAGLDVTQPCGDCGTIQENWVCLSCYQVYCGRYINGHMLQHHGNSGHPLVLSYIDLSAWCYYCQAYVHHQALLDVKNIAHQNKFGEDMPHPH

Chain of Cellular tumor antigen p53 (Homo sapiens) (P04637 whole entry, looked up): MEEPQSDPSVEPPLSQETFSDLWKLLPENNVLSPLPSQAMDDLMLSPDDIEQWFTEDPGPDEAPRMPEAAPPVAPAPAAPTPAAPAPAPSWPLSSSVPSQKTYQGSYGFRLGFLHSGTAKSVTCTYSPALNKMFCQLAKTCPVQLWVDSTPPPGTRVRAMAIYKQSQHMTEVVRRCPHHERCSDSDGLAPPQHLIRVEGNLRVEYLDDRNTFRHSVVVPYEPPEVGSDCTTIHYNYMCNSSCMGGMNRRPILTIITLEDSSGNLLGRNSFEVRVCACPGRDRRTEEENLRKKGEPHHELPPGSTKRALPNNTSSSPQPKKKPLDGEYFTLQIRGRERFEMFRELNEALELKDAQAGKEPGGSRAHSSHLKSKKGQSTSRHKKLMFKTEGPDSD

COc1ccc(-c2nc(NC(=O)NCCCC(=O)NO)cc3c2[nH]c2ccccc23)cc1
Activity [1]: Active | Activity [2]: Active | inhibition in vivo at 90 mg/kg [3]: 61.6% | Activity [4]: Non-toxic | Activity [5]: 0.53 g | Activity [6]: Non-toxic | Activity [7]: Non-toxic | Ratio IC50 [8]: 2 | inhibition [9]: Dose-dependent effect | Activity [10]: Non-toxic | Activity [11]: Active | IC50 [12]: 26 nM | IC50 [13]: 34 nM

From ChEMBL document CHEMBL3745678, “Novel β-Carboline/Hydroxamic Acid Hybrids Targeting Both Histone Deacetylase and DNA Display High Anticancer Activity via Regulation of the p53 Signaling Pathway” (J Med Chem, 2015)
